According to ChEMBL document CHEMBL1121494, “Prostaglandins and congeners. 22. Synthesis of 11-substituted derivatives of 11-deoxyprostaglandins E1 and E2. Potential bronchodilators” (1980):

Each compound was assayed on Cavia porcellus (assay: Relative potency against bronchoconstrictions, induced by intravenous administration of histamine at doses […] in guinea pig.).
Type: functional
In short: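 Anesthetized guinea pigs (intraperitoneal urethane), curarized with iv gallamine; modified Konzett-Rossler set-up. Bronchoconstriction provoked by iv histamine or serotonin at 5.6-22.5 μg/kg, doses giving a 20 to 50 cm water rise in tracheal pressure; 12 s iv injections repeated every 5 min. Test compounds given iv. Broncholytic activity scored in at least four animals per spasmogen per dose level, expressed as potency relative to l-PGE₂.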

| SMILES | Relative potency |
| --- | --- |
| CCCCC[C@H](O)/C=C/[C@H]1C(SCC(C)O)CC(=O)[C@@H]1C/C=C\CCCC(=O)OC (some centres undefined) | 2 |
| CCCCC[C@@H](O)/C=C/[C@H]1[C@H](SCCO)CC(=O)[C@@H]1C/C=C\CCCC(=O)OC | 19 |
| CCCCC[C@H](O)/C=C/[C@H]1[C@@H](SCCO)CC(=O)[C@@H]1C/C=C\CCCC(=O)OC | 10 |
| CCCCC[C@H](O)/C=C/[C@H]1C(SCC)CC(=O)[C@@H]1C/C=C\CCCC(=O)OC (some centres undefined) | 1 |
| CCCCC[C@H](O)/C=C/[C@H]1C(SCC(=O)O)CC(=O)[C@@H]1C/C=C\CCCC(=O)OC (some centres undefined) | 0.1 |
| CCCCC[C@H](O)/C=C/[C@H]1C(SCCCO)CC(=O)[C@@H]1C/C=C\CCCC(=O)OC (some centres undefined) | 0.8 |
| CCCCC[C@H](O)/C=C/[C@H]1C(SCCN(CC)CC)CC(=O)[C@@H]1C/C=C\CCCC(=O)OC (some centres undefined) | 22 |
| CCCCC[C@H](O)/C=C/[C@H]1C(SCCN(C)C)CC(=O)[C@@H]1C/C=C\CCCC(=O)OC (some centres undefined) | 14 |
| CCCCC[C@H](O)/C=C/[C@H]1C(SCCS)CC(=O)[C@@H]1C/C=C\CCCC(=O)OC (some centres undefined) | 0.4 |
| CCCCC[C@H](O)/C=C/[C@H]1C(Sc2cccc(O)c2)CC(=O)[C@@H]1C/C=C\CCCC(=O)OC (some centres undefined) | 0.2 |
| CCCCC[C@H](O)/C=C/[C@H]1C(SCCC)CC(=O)[C@@H]1C/C=C\CCCC(=O)OC (some centres undefined) | <0.2 |
| CCCCC[C@H](O)/C=C/[C@H]1C(SCC(=O)OCC)CC(=O)[C@@H]1C/C=C\CCCC(=O)OC (some centres undefined) | 3 |
| CCCCC[C@H](O)/C=C/C1CCC(=O)[C@@H]1C/C=C\CCCC(=O)O (some centres undefined) | 92 |
| CCCCC[C@H](O)/C=C/[C@H]1C(SCCO)CC(=O)[C@@H]1CCCCCCC(=O)O (some centres undefined) | 104 |
| CCCCCC(O)CSC1CC(=O)[C@H](C/C=C\CCCC(=O)OC)[C@H]1/C=C/[C@H](O)CCCCC (some centres undefined) | <0.2 |
| CCCCC[C@H](O)/C=C/[C@H]1C(SCCN)CC(=O)[C@@H]1C/C=C\CCCC(=O)OC (some centres undefined) | 0.3 |
| CCCCC[C@H](O)/C=C/[C@H]1C(SCCCS)CC(=O)[C@@H]1C/C=C\CCCC(=O)OC (some centres undefined) | 9 |
| CCCCC[C@H](O)/C=C/[C@H]1[C@H](SCCO)CC(=O)[C@@H]1C/C=C\CCCC(=O)O | 55 |
| CCCCC[C@H](O)/C=C/[C@H]1C(SCC(O)CO)CC(=O)[C@@H]1C/C=C\CCCC(=O)OC (some centres undefined) | 11 |
| CCCCC[C@H](O)/C=C/[C@H]1[C@H](SCCO)CC(=O)[C@@H]1C/C=C\CCCC(=O)OC | 100 |
| CCCCC(O)C/C=C/[C@H]1[C@H](SCCO)CC(=O)[C@@H]1CCCCCCC(=O)O (mixture of isomers) | 24 |
| CCCCCC(C)(O)/C=C/[C@H]1[C@H](SCCO)CC(=O)[C@@H]1CCCCCCC(=O)O (mixture of isomers) | 16 |
| CCCCC(C)(O)C/C=C/[C@H]1[C@H](SCCO)CC(=O)[C@@H]1C/C=C\CCCC(=O)OC (mixture of isomers) | 109 |
| CCCCCC/C=C/[C@H]1[C@H](SCCO)CC(=O)[C@@H]1C/C=C\CCCC(=O)OC (racemic) | 14 |
| CCCCC[C@H](O)/C=C/[C@H]1[C@H](OCCO)CC(=O)[C@@H]1CCCCCCC(=O)O (racemic) | 14 |
| CCCCC[C@H](O)/C=C/[C@H]1[C@H](OCCO)CC(=O)[C@@H]1C/C=C\CCCC(=O)OC (racemic) | 3 |
| CCCCC[C@H](O)/C=C/[C@H]1[C@H](SCCO)CC(=O)[C@@H]1C/C=C\CCCC(=O)OC (racemic) | 30 |
| CCCCC[C@@H](O)/C=C/[C@H]1[C@@H](SCCO)CC(=O)[C@@H]1C/C=C\CCCC(=O)OC (racemic) | 6 |
| CCCCC[C@H](O)/C=C/[C@H]1[C@H](O)CC(=O)[C@@H]1C/C=C\CCCC(=O)O [DINOPROSTONE] | 570 |
